Source: the array DNA melting data of Ke et al. (doi:10.1101/2024.01.08.574731)

Assays:
[1] = melting temperature; fluorescence melt of hairpins on a sequencing array, two-state fit, raised by 9.35 °C to match UV melts; conditions: sodium 0.088 M
In short: (§1)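 Cy3 signals were normalised both to pre-quench Cy3 and to control constructs. They came from library hairpins carrying annealed Cy3 and quencher oligos on a sequenced MiSeq flow cell, imaged in 50 mM Na-HEPES pH 8.0, 25 mM NaCl, in 2.5 °C steps up to 60 °C. Bootstrapped two-state fits gave melting temperature and folding enthalpy, and four replicates were combined by inverse variance. Fitted temperatures were then raised by 9.35 °C to match UV melts.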

[2] = folding enthalpy; higher = less favourable; fluorescence melt of hairpins on a sequencing array, two-state fit; conditions: sodium 0.088 M
In short: as §1

## GAAGAAGGAAACTCCTTC ((((.((....)).))))
[1]
  Tm: 30.7 °C
[2]
  folding enthalpy: -19.2 kcal/mol

## GAAGACGAAAGTCCTTTC ((((((....)))..)))
[1]
  Tm: 29.6 °C
[2]
  folding enthalpy: -11.6 kcal/mol

## GAAGACGAAAGTCGATTC ((((((....)))..)))
[1]
  Tm: 47.4 °C
[2]
  folding enthalpy: -24.1 kcal/mol

## GAAGACGAAAGTCTCTTC ((((((....)))..)))
[1]
  Tm: 51.6 °C
[2]
  folding enthalpy: -23.9 kcal/mol

## GAAGACGGAAACGCCTTC ((((.((....)).))))
[1]
  Tm: 45.6 °C
[2]
  folding enthalpy: -26.5 kcal/mol

## GAAGACGGAAACGTCTCC (.(((((....))))).)
[1]
  Tm: 39.3 °C
[2]
  folding enthalpy: -12.6 kcal/mol

## GAAGATACGAAAGTATTC (((..(((....))))))
[1]
  Tm: 27.7 °C
[2]
  folding enthalpy: -8.74 kcal/mol

## GAAGCACGAAAGTGATTC (((.(((....))).)))
[1]
  Tm: 60 °C
[2]
  folding enthalpy: -35.1 kcal/mol

## GAAGCAGGAAACCGCTTC (((((.(....).)))))
[1]
  Tm: 47.1 °C
[2]
  folding enthalpy: -30.4 kcal/mol

## GAAGCCGAAAGGCAATTC ((((((....)))..)))
[1]
  Tm: 39.6 °C
[2]
  folding enthalpy: -13.7 kcal/mol

## GAAGCCGAAAGGCATTC ((((((....))).)))
[1]
  Tm: 40.6 °C
[2]
  folding enthalpy: -11.1 kcal/mol

## GAAGCCGGAAACAGCTTC (((((.(....).)))))
[1]
  Tm: 42.8 °C
[2]
  folding enthalpy: -29.2 kcal/mol

## GAAGCGCCGAAAGGCTTC (((..(((....))))))
[1]
  Tm: 32.3 °C
[2]
  folding enthalpy: -10.5 kcal/mol

## GAAGCGGCGAAAGCCTTC (((..(((....))))))
[1]
  Tm: 28.5 °C
[2]
  folding enthalpy: -10.2 kcal/mol

## GAAGCTGGAAACAGCCTC ((.((((....)))).))
[1]
  Tm: 32.6 °C
[2]
  folding enthalpy: -13.8 kcal/mol

## GAAGGACGAAAGTCGTTC (((.(((....))).)))
[1]
  Tm: 51.9 °C
[2]
  folding enthalpy: -37.1 kcal/mol

## GAAGGACGAAAGTCTTTC (((.(((....))).)))
[1]
  Tm: 46.3 °C
[2]
  folding enthalpy: -25 kcal/mol

## GAAGGAGGAAACCCCTTC (((((.(....).)))))
[1]
  Tm: 36.9 °C
[2]
  folding enthalpy: -31.3 kcal/mol

## GAAGGAGGAAACTCCTTC (((((((....)))))))
[1]
  Tm: 58.3 °C
[2]
  folding enthalpy: -33.6 kcal/mol

## GAAGGCCGAAAGGCGTTC (((.(((....))).)))
[1]
  Tm: 57 °C
[2]
  folding enthalpy: -26.3 kcal/mol

## GAAGGCGAAAGCCCCTTC ((((((....)))..)))
[1]
  Tm: 35.1 °C
[2]
  folding enthalpy: -9.89 kcal/mol

## GAAGGCGAAAGCCCGTTC ((((((....)))..)))
[1]
  Tm: 27.2 °C
[2]
  folding enthalpy: -12 kcal/mol

## GAAGGCGAAAGCCGCTTC ((((((....)))..)))
[1]
  Tm: 56.2 °C
[2]
  folding enthalpy: -13.6 kcal/mol

## GAAGGCGAAAGCCGGTTC ((((((....)))..)))
[1]
  Tm: 43.4 °C
[2]
  folding enthalpy: -9.54 kcal/mol

## GAAGGCGAAAGCCGTTC ((((((....))).)))
[1]
  Tm: 43 °C
[2]
  folding enthalpy: -8.18 kcal/mol

## GAAGGGACGAAAGTCTTC (((..(((....))))))
[1]
  Tm: 26.7 °C
[2]
  folding enthalpy: -11.8 kcal/mol

## GAAGGGGGAAACCCCCTC ((.((((....)))).))
[1]
  Tm: 42.4 °C
[2]
  folding enthalpy: -12.7 kcal/mol

## GAAGGTGGAAACACTTTC (((.(((....))).)))
[1]
  Tm: 38 °C
[2]
  folding enthalpy: -24.9 kcal/mol

## GAAGGTGGAAACGCCTTC (((((.(....).)))))
[1]
  Tm: 51.9 °C
[2]
  folding enthalpy: -31.9 kcal/mol

## GAAGTCGGAAACGACCTC ((.((((....)))).))
[1]
  Tm: 37.2 °C
[2]
  folding enthalpy: -13.6 kcal/mol

## GAAGTGAAAACTTC (((((....)))))
[1]
  Tm: 43.1 °C
[2]
  folding enthalpy: -23.2 kcal/mol

## GAAGTGGCGAAAGCCTTC (((..(((....))))))
[1]
  Tm: 31.4 °C
[2]
  folding enthalpy: -11.4 kcal/mol

## GAAGTTGGAAACAACCTC ((.((((....)))).))
[1]
  Tm: 27.4 °C
[2]
  folding enthalpy: -15 kcal/mol

## GAAGTTGGAAACAACTTC (((((((....)))))))
[1]
  Tm: 57.3 °C
[2]
  folding enthalpy: -41.2 kcal/mol

## GAAGTTGGAAACAGCTTC ((((.((....)).))))
[1]
  Tm: 44.4 °C
[2]
  folding enthalpy: -38.7 kcal/mol

## GAATAACCGAAAGGTTTC (((..(((....))))))
[1]
  Tm: 25.6 °C
[2]
  folding enthalpy: -15.1 kcal/mol

## GAATAACGAAAGTTTTTC (((.(((....))).)))
[1]
  Tm: 32 °C
[2]
  folding enthalpy: -28.6 kcal/mol

## GAATAAGAAATTATTC ((((((....))))))
[1]
  Tm: 31.9 °C
[2]
  folding enthalpy: -10.4 kcal/mol

## GAATACGAAAGTAATTC ((((((....))).)))
[1]
  Tm: 34.1 °C
[2]
  folding enthalpy: -13.6 kcal/mol

## GAATACGAAAGTATTC ((((((....))))))
[1]
  Tm: 55.5 °C
[2]
  folding enthalpy: -34.4 kcal/mol

## GAATACGGAAACGTGTTC (((.(((....))).)))
[1]
  Tm: 47.1 °C
[2]
  folding enthalpy: -33.2 kcal/mol

## GAATAGACGAAAGTCTTC (((..(((....))))))
[1]
  Tm: 26.1 °C
[2]
  folding enthalpy: -11.8 kcal/mol

## GAATAGCGAAAGCTGTTC (((.(((....))).)))
[1]
  Tm: 51.5 °C
[2]
  folding enthalpy: -39.9 kcal/mol

## GAATAGCGAAAGCTTTTC (((.(((....))).)))
[1]
  Tm: 36.6 °C
[2]
  folding enthalpy: -20.6 kcal/mol

## GAATAGGAAACTATTC ((((((....))))))
[1]
  Tm: 40.7 °C
[2]
  folding enthalpy: -31 kcal/mol
